Screening results as filed in PubChem.
NS3 helicase inh: blocks Hepatitis C virus NS3 helicase unwinding. NS3 helicase DNA unwinding, Cy5 molecular beacon fluorescence. actives 0.56% (n = 290,000). AID 1800. inhibition, % at 10.9 µM;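 active means inhibition above the mean of all tested compounds plus 3 SD, set per campaign, cut at about 35% in these data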;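 further: 0% = DMSO wells and 100% = thioflavine S control wells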
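Control set: DMSO versus 110 µM thioflavine S; Material: NS3 helicase fragment of HCV; Measured by: Cy5 fluorescence at 0 and 60 min, beacon hairpin quenching; Read-out basis: percent inhibition from t60/t0 fluorescence ratio; Times: reaction time 60 min, 25 °C; Repeats: single replicate; Compound dosing: single dose, 10.9 µM nominal final, DMSO 0.8% final.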
M18AAP inhibitor: PfM18AAP enzyme inhibition; recombinant PfM18AAP, H-Glu-NHMec fluorogenic cleavage; AID 1822; actives 1.2% (n = 290,000); inhibition, % at 7.35 µM;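 active means inhibition above the campaign mean inhibition over all tested compounds plus 3 SD, cut at about 28% in these data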;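 further: 0% = plate median of test compound wells and 100% = 2 mM ZnCl2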
ZTA counter: blocks Epstein-Barr virus ZTA, an EBNA-1 counter-screen; P03206; inhibition, % at 11 µM; actives 0.15% (n = 320,000); ZTA-DNA binding, fluorescence polarization; in the data active means inhibition above about 33%
Target sequence (P03206 whole entry, looked up): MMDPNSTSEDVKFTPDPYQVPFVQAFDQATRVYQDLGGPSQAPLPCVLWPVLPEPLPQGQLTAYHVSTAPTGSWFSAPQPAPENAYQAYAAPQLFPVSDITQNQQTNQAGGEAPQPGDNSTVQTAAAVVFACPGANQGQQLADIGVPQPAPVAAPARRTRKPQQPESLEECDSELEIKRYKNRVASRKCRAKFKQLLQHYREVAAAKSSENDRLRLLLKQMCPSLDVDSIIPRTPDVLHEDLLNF
EBNA-1 inhibitor: blocks EBNA-1 binding to DNA. EBNA-1 DNA binding, fluorescence polarization. inhibition, % at 14.8 µM. actives 0.34% (n = 300,000). AID 1950; in the data active means inhibition above about 28%
ALR inh: inhibitors of human sulfhydryl oxidase ALR. P55789. actives 3.8% (n = 290,000). purified ALR, DTT oxidation, H2O2 HRP-luminol luminescence. inhibition, % (test concentration not listed);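 active means mean replicate inhibition above about 79%, with every replicate also reaching it, limit read from the data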
Target sequence (P55789 whole entry, looked up): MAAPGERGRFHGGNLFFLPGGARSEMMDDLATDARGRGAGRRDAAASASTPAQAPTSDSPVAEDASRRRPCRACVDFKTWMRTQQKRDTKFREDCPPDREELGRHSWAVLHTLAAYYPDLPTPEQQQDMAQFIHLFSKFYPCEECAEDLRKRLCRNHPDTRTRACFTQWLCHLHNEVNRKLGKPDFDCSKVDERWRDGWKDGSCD
HCV core dimer: blocks dimerization of HCV core protein; inhibition, % at 5 µM; TR-FRET GST/Flag-core106 dimerization, 1536-well; AID 1899; actives 0.33% (n = 300,000);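 active means inhibition above the mean of all tested compounds plus 3 SD, set per screening campaign, cut at about 45% in these data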
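Assay system: Tagged HCV core106 pair (GST and Flag) | Buffer or medium: KF-containing HEPES buffer, pH 7.45, DTT, CHAPS, BSA | Also added: Eu donor and XL665 acceptor anti-tag antibodies | Dosing: One concentration, 5 µM, in 0.5% DMSO | Timing: 4 h at 22.5 °C | Technique: TR-FRET 671 and 617 nm emission | Repeats: Singlicate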
EBNA-1 confirm: EBNA-1 (EBV) inhibition, confirmation | shares compounds with EBNA-1 inhibitor | Recombinant EBNA-1 DBD, Cy5-DNA fluorescence polarization | inhibition, % at 14.8 µM | actives 35% (n = 830) | AID 2292;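 active means mean inhibition across replicates above a set limit taken from the earlier primary screen, cut at about 28% in these data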;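 further: plate controls were EBNA-1 protein with DMSO for no effect and wells lacking EBNA-1 for full effect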
ZTA DNA inh trip: ZTA (EBV) inhibition, triplicate counter-screen | shares compounds with EBNA-1 inhibitor | Zta-ZRE DNA binding, Cy5 fluorescence polarization | inhibition, % at 11.1 µM | 830 tested, under 10 active;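 active means mean inhibition over triplicates above a set limit taken from the primary EBNA-1 screen, cut at about 37% in these data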;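 further: purified full length Zta protein with Cy5 labeled ZRE DNA probe; 0% = Zta with DMSO and 100% = wells lacking Zta protein; inhibitors lower polarization by freeing the labeled DNA probe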
The depositor's hits bear a star; / = not tested or not shown. Shown are actives, neighbours in structure and some others; about 5.2% of the full set was active somewhere.

SMILES	NS3 helicase inh	M18AAP inhibitor	ZTA counter	EBNA-1 inhibitor	ALR inh	HCV core dimer	EBNA-1 confirm	ZTA DNA inh trip
O=C(N/N=C/c1ccc2c(c1)OCO2)c1cc2ccccc2o1	1.4	0.9	2.1	29.9*	-0.6	1.5	13.1	3.3
c1ccc2c(c1)Nc1cc3ccccc3cc1S2	3.7	0.5	-9.6	-2.1	-14.5	0.7	/	/
COCCOC(=O)c1c(NC(=O)COC(=O)Cc2cccc(OC)c2)sc(C(N)=O)c1C	-1.9	3.4	-7.2	38.6*	0.3	4.6	98.3*	8.4
S=C(NCc1ccco1)Nc1ccc(Cl)cc1	5.1	-3.9	-8.2	31.0*	-2.2	-7.7	-4.4	0.0
COc1ccc(OC)c(NC(=O)C2CCCN(S(=O)(=O)c3ccc(-n4cnnn4)cc3)C2)c1 (centres undefined)	-11.9	-0.5	-11.1	48.8*	-12.1	2.3	41.0*	9.5
COc1ccc(S(=O)(=O)N2CCOc3ccccc32)cc1	-27.4	-6.5	-1.0	5.3	/	1.1	/	/
Cc1ccc(/C=C2\SC(=S)N(CCC(=O)NNC(=O)c3ccc(O)cc3)C2=O)cc1	-1.7	-2.3	-5.3	28.8*	0.8	14.9	56.6*	9.8
CCOc1ccc(CCNC(=O)COC(=O)c2cccnc2SC)cc1OCC	/	/	-10.3	-5.9	0.6	-0.3	/	/
O=C(NCCCc1ccc(F)cc1)C1CCC(=O)N(CCCN2CCCC2=O)C1 (centres undefined)	17.1	3.5	10.2	-16.0	0.7	-13.2	/	/
CCOC(=O)c1ccc(NC(=O)Nc2ccn(C)n2)cc1	-7.2	4.0	-4.2	-14.1	-1.9	-0.9	/	/
CCCCC(=O)NC(=S)Nc1cccc(C(=O)O)c1	12.8	-1.8	3.0	7.9	0.8	0.4	/	/
COc1ccc(C(=O)NC(=O)COC(=O)C2CC2C)cc1 (centres undefined)	/	/	/	/	-34.4	/	/	/
C[C@@H](NC(=O)[C@@H]1Cc2ccccc2CN1C(=O)OC(C)(C)C)C(=O)NC1CCCCC1	9.1	-6.3	-0.3	9.4	2.2	-7.8	/	/
O=C(CN1C(=O)S/C(=C\C=C\c2ccccc2)C1=O)Nc1ccc(O)cc1	10.7	-1.9	-18.2	52.0*	-18.9	37.2	7.2	-2.1
COCCCNC(=O)c1ccc(Cn2c(=O)c3ccccc3n(Cc3ccccc3C#N)c2=O)cc1	-2.1	-9.5	6.4	32.5*	-0.8	2.7	11.2	0.7
COc1ccc(/C=N/N2C(=O)CSC2=S)cc1Br	/	/	-5.0	4.4	16.3	-2.0	/	/
Cn1c(=O)n(C)c2cc(/C=C3/NC(=O)N(Cc4ccccc4)C3=O)ccc21	0.9	1.8	-6.7	134.3*	2.0	-2.0	113.1*	0.9
CN(Cc1cnccn1)C(=O)C1CCC(=O)N(CCc2ccc(Cl)cc2)C1 (centres undefined)	2.8	9.0	8.3	-3.2	-1.0	-1.7	/	/
CCOc1ccc(CC(=O)N/N=C/c2sccc2C)cc1	-2.2	-3.4	/	/	-8.0	/	/	/
O=C(NNC(=O)c1ccc(O)c(Cl)c1)c1cccc(S(=O)(=O)N2CCOCC2)c1	/	/	1.6	-4.3	3.4	-12.0	/	/
Cc1cc(N/N=C/c2c(O)ccc3ccccc23)nc(-c2ccccc2O)n1	-3.9	-2.8	12.1	49.0*	-4.9	13.3	20.5	1.2
O=C(Cc1cccc2ccccc12)Nc1ccc(-c2cc3ccccc3oc2=O)cc1	14.5	-18.0	4.7	29.1*	-2.1	7.0	22.3	6.7
COc1ccc(N2C(=O)C(Cl)=C(Nc3ccccc3OC)C2=O)cc1	2.5	14.0	14.6	3.5	-5.2	3.6	/	/
O=C(Nc1ccc([N+](=O)[O-])cc1)N1CCN(C(=O)C2CCCO2)CC1 (centres undefined)	2.8	-2.1	-12.6	-2.0	1.7	-0.3	/	/
Cc1ccc(NC(=O)Cn2c(=O)n(CCCC(=O)NCc3ccco3)c(=O)c3ccccc32)cc1	10.9	5.5	-5.1	37.6*	/	4.8	44.6*	-6.6
SMILES	NS3 helicase inh	M18AAP inhibitor	ZTA counter	EBNA-1 inhibitor	ALR inh	HCV core dimer	EBNA-1 confirm	ZTA DNA inh trip
CCOC(=O)COc1cccc2c(=O)n(CC(=O)N3CCc4ccccc43)ccc12	1.9	2.4	9.4	36.4*	-2.7	-0.9	17.2	0.6
CC1(C)CC(NC(=S)Nc2ccc(S(N)(=O)=O)cc2)CC(C)(C)N1	2.4	2.1	5.3	-8.0	1.6	1.5	/	/
COc1ccc(C(=O)Nc2ccc(N3CCN(C(=O)c4ccccc4C)CC3)cc2)cc1	-2.5	-2.7	1.7	-0.5	11.4	8.0	/	/
Cc1cccc(CNC(=O)c2cc(S(=O)(=O)N3CCOCC3)cn2C)c1	1.3	0.8	14.3	7.4	-3.2	7.2	/	/
CCc1cccc(CC)c1NC(=O)COC(=O)/C(C#N)=C/c1ccc(OC)cc1	-2.1	2.3	19.8	45.9*	-1.3	22.5	15.2	6.8
Cn1cc(CNC(=O)C2CCC(=O)N(Cc3ccc(Cl)cc3)C2)cn1 (centres undefined)	6.1	-0.7	-10.3	-12.0	-1.7	-12.2	/	/
Cc1ccc(S(=O)(=O)Nc2ccc3c(c2)ncn3C(C)(C)C)cc1	-5.6	6.1	-7.8	3.1	-6.4	0.5	/	/
Cc1cc(C(=O)CSc2n[nH]c(N)n2)c(C)n1-c1ccc2c(c1)OCO2	7.5	9.2	-2.4	-7.5	14.9	22.1	/	/
COC(=O)C1CSC(C(=O)OC)N1C(=O)Nc1ccccc1 (centres undefined)	-10.7	-4.0	7.9	55.1*	/	-4.2	-9.9	-3.3
Cc1ccc([C@@H]2[C@@H]3C(=O)N(C)C(=O)[C@@H]3[C@]3(C)C(=O)N(Cc4ccc(-c5ccccc5)cc4)CC(=O)N23)o1	5.6	-2.0	24.0	3.0	-10.5	-3.6	/	/
C=CCOC(=O)C1=C(C)NC(C)=C(C(=O)OCC=C)C1c1cn(-c2ccccc2)nc1-c1ccco1	8.7	-2.8	5.0	53.3*	-10.6	8.0	21.9	8.7
Cc1ccc(NC(=O)CSc2nnc(-c3ccc(S(=O)(=O)N4CCCC4)cc3)o2)cc1C	-4.1	1.8	-11.2	108.2*	/	-2.1	56.1*	194.1*
COc1ccc(/C=C(\C#N)C(=O)OCC(=O)Nc2c(C)cccc2C)cc1	1.0	4.5	-8.1	18.5	/	7.9	/	/
CCC(=O)Nc1ccc(Cl)c(NC(=S)NC(=O)COc2ccc(Cl)cc2)c1	-0.5	3.5	0.6	58.2*	/	1.3	8.4	17.4
O=S(=O)(NCc1ccccc1)c1ccc(Cl)cc1	13.0	12.4	14.5	2.3	-13.4	-2.1	/	/
COc1cc(C2C(C#N)=C(N)N(c3sc4c(c3C#N)CCCC4)C3=C2C(=O)CC(C)(C)C3)cc(OC)c1OC (centres undefined)	1.9	0.4	18.5	108.5*	-0.2	44.7	36.1*	0.4
